What was measured:
Type in all cases: functional
[1] = Growth inhibition of human HCC2998 cells assessed as cell growth at 10^-7 M after 48 hrs by SRB assay; conditions: HCC 2998, 48 h, read-out: Activity
SN12C = test: Growth inhibition of human SN12C cells assessed as cell growth at 10^-8 M after 48 hrs by SRB assay; conditions: read-out: Activity
DU-145 = test: Growth inhibition of human DU145 cells assessed as cell growth at 10^-8 M after 48 hrs by SRB assay; conditions: DU-145, 48 h, read-out: Activity
MCF7 [2] = test: Growth inhibition of human MCF7 cells assessed as cell growth at 10^-5 M after 48 hrs by SRB assay; conditions: MCF7, 48 h, read-out: Activity
[3] = Growth inhibition of human UACC257 cells assessed as cell growth at 10^-6 M after 48 hrs by SRB assay; conditions: UACC-257, 48 h, read-out: Activity
K562 [4] = test: Growth inhibition of human K562 cells assessed as cell growth at 10^-4 M after 48 hrs by SRB assay; conditions: K562, 48 h, read-out: Activity
SW-620 = test: Growth inhibition of human SW620 cells assessed as cell growth at 10^-6 M after 48 hrs by SRB assay; conditions: SW-620, 48 h, read-out: Activity
SR [5] = test: Growth inhibition of human SR cells assessed as cell growth at 10^-8 M after 48 hrs by SRB assay; conditions: read-out: Activity
786-0 = test: Growth inhibition of human 786-0 cells assessed as cell growth at 10^-5 M after 48 hrs by SRB assay; conditions: 786-0, 48 h, read-out: Activity
Summary of the method: (§1)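 Five-dose NCI panel protocol. Each dose (10^-4 to 10^-8 M, 10-fold steps) was given as 48 h continuous exposure, and protein was measured by SRB staining. Percentage growth at each level is [(Ti−Tz)/(C−Tz)]×100, where Tz is time-zero absorbance and C is untreated control.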

MCF7 [6] = test: Growth inhibition of human MCF7 cells assessed as cell growth at 10^-7 M after 48 hrs by SRB assay; conditions: MCF7, 48 h, read-out: Activity
SNB-75 = test: Growth inhibition of human SNB75 cells assessed as cell growth at 10^-7 M after 48 hrs by SRB assay; conditions: SNB-75, 48 h, read-out: Activity
[7] = Growth inhibition of human EKVX cells assessed as cell growth at 10^-8 M after 48 hrs by SRB assay; conditions: read-out: Activity
[8] = Growth inhibition of human NCI-ADR-RES cells assessed as cell growth at 10^-5 M after 48 hrs by SRB assay; conditions: read-out: Activity
[9] = Growth inhibition of human HCC2998 cells assessed as cell growth at 10^-8 M after 48 hrs by SRB assay; conditions: HCC 2998, 48 h, read-out: Activity
NCI-H23 = test: Cytotoxicity against human NCI-H23 cells after 48 hrs by SRB assay; conditions: NCI-H23, 48 h
Summary of the method: (§2)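 NCI 60-cell-line panel of human tumour lines from nine cancer types. Continuous 48 h exposure at five 10-fold dilutions from 10^-4 to 10^-8 M, with 5-FU as positive control. SRB protein stain read spectrophotometrically at time zero, untreated control and each concentration. GI50, TGI and LC50 were derived from the [(Ti−Tz)/(C−Tz)]×100 growth relations, and out-of-range values are given as > or < the tested limits.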

[10] = Growth inhibition of human HCT15 cells assessed as cell growth at 10^-5 M after 48 hrs by SRB assay; conditions: HCT-15, 48 h, read-out: Activity
U-251 = test: Cytotoxicity against human U251 cells after 48 hrs by SRB assay; conditions: U-251, 48 h
Summary of the method: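 NCI 60-cell-line panel, 48 h continuous exposure to five 10-fold dilutions from 10^-4 to 10^-8 M. SRB protein staining was read spectrophotometrically, with time-zero, untreated-control and treated absorbances. GI50, TGI and LC50 were derived from the percentage-growth formulas. Values outside the tested range are expressed as more or less than the maximum or minimum concentration.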

[11] = Growth inhibition of human BT549 cells assessed as cell growth at 10^-6 M after 48 hrs by SRB assay; conditions: BT-549, 48 h, read-out: Activity; summary of the method: as §1
SF-268 = test: Cytotoxicity against human SF268 cells after 48 hrs by SRB assay; conditions: SF-268, 48 h; summary of the method: as §2
MDA-MB-231 = test: Growth inhibition of human MDA-MB-231 cells assessed as cell growth at 10^-7 M after 48 hrs by SRB assay; conditions: MDA-MB-231, 48 h, read-out: Activity
SNB-19 = test: Growth inhibition of human SNB19 cells assessed as cell growth at 10^-5 M after 48 hrs by SRB assay; conditions: SNB-19, 48 h, read-out: Activity
RPMI-8226 = test: Growth inhibition of human RPMI8226 cells assessed as cell growth at 10^-8 M after 48 hrs by SRB assay; conditions: RPMI-8226, 48 h, read-out: Activity
[12] = Cytotoxicity against human HCT15 cells after 48 hrs by SRB assay; conditions: HCT-15, 48 h; summary of the method: as §2
K562 [13] = test: Growth inhibition of human K562 cells assessed as cell growth at 10^-5 M after 48 hrs by SRB assay; conditions: K562, 48 h, read-out: Activity
SR [14] = test: Growth inhibition of human SR cells assessed as cell growth at 10^-5 M after 48 hrs by SRB assay; conditions: read-out: Activity
[15] = Growth inhibition of human BT549 cells assessed as cell growth at 10^-4 M after 48 hrs by SRB assay; conditions: BT-549, 48 h, read-out: Activity; summary of the method: as §1
[16] = Growth inhibition of human RXF393 cells assessed as cell growth at 10^-5 M after 48 hrs by SRB assay; conditions: RXF 393, 48 h, read-out: Activity
PC-3 = test: Growth inhibition of human PC3 cells assessed as cell growth at 10^-7 M after 48 hrs by SRB assay; conditions: PC-3, 48 h, read-out: Activity
SK-MEL-5 = test: Growth inhibition of human SK-MEL-5 cells assessed as cell growth at 10^-6 M after 48 hrs by SRB assay; conditions: SK-MEL-5, 48 h, read-out: Activity
MDA-MB-468 = test: Growth inhibition of human MDA-MB-468 cells assessed as cell growth at 10^-5 M after 48 hrs by SRB assay; conditions: MDA-MB-468, 48 h, read-out: Activity
[17] = read-out: LC50 (the source's name)
[18] = read-out: pLC50 (the source's name) (converted)

## Cc1ccc(-c2nc3ccc(Cl)cc3c(=O)n2/N=C/c2ccccc2)cc1
[1]
  growth at 0.1 µM: 102%
SN12C
  growth at 0.01 µM: 104%
DU-145
  growth at 0.01 µM: 97%
MCF7 [2]
  growth at 10 µM: 59%
[3]
  growth at 1 µM: 97%
K562 [4]
  growth at 100 µM: 59%
SW-620
  growth at 1 µM: 89%
SR [5]
  growth at 0.01 µM: 96%
786-0
  growth at 10 µM: 18%
MCF7 [6]
  growth at 0.1 µM: 90%
SNB-75
  growth at 0.1 µM: 81%
[7]
  growth at 0.01 µM: 92%
[8]
  growth at 10 µM: 48%
[9]
  growth at 0.01 µM: 102%
NCI-H23; read-out: GI50
  GI50: 100 µM
NCI-H23; [17]
  CC50: > 100 µM
NCI-H23; read-out: TGI
  TGI: > 100 µM
NCI-H23; read-out: pGI50 (converted)
  GI50: > 100 µM
NCI-H23; [18]
  CC50: > 100 µM
NCI-H23; read-out: pTGI
  TGI: > 100 µM
[10]
  growth at 10 µM: 79%
U-251; read-out: GI50
  GI50: 5.05 µM
U-251; [17]
  CC50: > 100 µM
U-251; read-out: TGI
  TGI: > 100 µM
U-251; read-out: pGI50 (converted)
  GI50: 5.01 µM
U-251; [18]
  CC50: > 100 µM
U-251; read-out: pTGI
  TGI: > 100 µM
[11]
  growth at 1 µM: 103%
SF-268; read-out: GI50
  GI50: 9.98 µM
SF-268; [17]
  CC50: > 100 µM
SF-268; read-out: TGI
  TGI: > 100 µM
SF-268; read-out: pGI50 (converted)
  GI50: 10 µM
SF-268; [18]
  CC50: > 100 µM
SF-268; read-out: pTGI
  TGI: > 100 µM
MDA-MB-231
  growth at 0.1 µM: 99%
SNB-19
  growth at 10 µM: 34%
RPMI-8226
  growth at 0.01 µM: 95%
[12]; read-out: GI50
  GI50: > 100 µM
[12]; [17]
  CC50: > 100 µM
[12]; read-out: TGI
  TGI: > 100 µM
[12]; read-out: pGI50 (converted)
  GI50: > 100 µM
[12]; [18]
  CC50: > 100 µM
[12]; read-out: pTGI
  TGI: > 100 µM
K562 [13]
  growth at 10 µM: 72%
SR [14]
  growth at 10 µM: 63%
[15]
  growth at 100 µM: 72%
[16]
  growth at 10 µM: 41%
PC-3
  growth at 0.1 µM: 90%
SK-MEL-5
  growth at 1 µM: 77%
MDA-MB-468
  growth at 10 µM: 65%

— ChEMBL document CHEMBL3259728, “Design, synthesis and biological evaluation of some novel substituted quinazolines as antitumor agents” (2014)
